# In the library only some 1.7% were active in any assay of this set; here they are far more common.
# IDE cell inh: inhibits human insulin-degrading enzyme in HEK cells. FAbetaB cleavage, fluorescence polarization. P14735. 0.41% of 320,000 active. AID 434962. inhibition, % at 5.59 µM;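 active = percent inhibition above the average of all tested compounds plus 3 SD, set per screening campaign, cut at about 16% in these data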;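 note: IDE supplied by intact live HEK cells; FP after avidin binding of uncleaved biotin substrate so inhibition keeps polarization high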
# Target sequence (P14735 whole entry, looked up): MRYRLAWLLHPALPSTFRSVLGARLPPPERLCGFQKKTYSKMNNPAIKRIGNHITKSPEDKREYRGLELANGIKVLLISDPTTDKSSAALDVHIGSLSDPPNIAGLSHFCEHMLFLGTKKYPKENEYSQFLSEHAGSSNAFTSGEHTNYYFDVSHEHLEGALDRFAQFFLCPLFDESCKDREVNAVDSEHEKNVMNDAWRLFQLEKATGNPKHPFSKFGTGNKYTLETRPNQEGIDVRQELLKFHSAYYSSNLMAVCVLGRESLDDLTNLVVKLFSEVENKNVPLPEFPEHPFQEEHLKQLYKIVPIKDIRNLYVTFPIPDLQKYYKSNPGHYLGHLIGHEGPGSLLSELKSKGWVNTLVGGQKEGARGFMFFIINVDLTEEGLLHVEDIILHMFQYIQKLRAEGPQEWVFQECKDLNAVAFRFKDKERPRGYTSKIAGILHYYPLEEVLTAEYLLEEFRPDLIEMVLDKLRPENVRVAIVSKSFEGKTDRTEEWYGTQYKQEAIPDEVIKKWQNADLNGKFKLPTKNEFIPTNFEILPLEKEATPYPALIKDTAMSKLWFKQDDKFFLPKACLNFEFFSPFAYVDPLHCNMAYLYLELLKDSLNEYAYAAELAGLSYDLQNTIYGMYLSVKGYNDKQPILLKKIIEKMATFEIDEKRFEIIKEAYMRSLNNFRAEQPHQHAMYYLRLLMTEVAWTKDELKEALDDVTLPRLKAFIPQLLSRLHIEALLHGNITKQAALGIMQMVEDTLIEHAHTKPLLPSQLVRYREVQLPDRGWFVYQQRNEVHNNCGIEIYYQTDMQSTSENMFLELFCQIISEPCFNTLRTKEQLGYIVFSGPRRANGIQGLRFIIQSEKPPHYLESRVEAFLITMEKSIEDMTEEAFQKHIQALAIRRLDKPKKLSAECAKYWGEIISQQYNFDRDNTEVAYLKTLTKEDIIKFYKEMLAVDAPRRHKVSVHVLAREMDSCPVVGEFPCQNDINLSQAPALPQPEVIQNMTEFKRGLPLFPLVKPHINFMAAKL
# IDE cell activ: boosts human insulin-degrading enzyme activity in HEK cells; P14735; FAbeta-B cleavage, fluorescence polarization; 0% vehicle, 100% cell-free pure enzyme wells; activation, % at 5.96 µM; 0.073% of 340,000 active; AID 493087;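 active = activation above the mean of all tested compounds plus 3 SD, set per screening campaign, cut at about 17% in these data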
# Rpn11 inh: Rpn11 (human) deubiquitinase inhibition. AID 588493. 0.59% of 360,000 active. human 26S proteasome, Ub4-pepOG fluorescence polarization; 20S core pre-blocked with epoxomicin. O00487. inhibition, % at 20 µM;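 active = inhibition at 20 µM, scaled to each plate's controls, above about 33%, limit read from the data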
# HNF4A DNA FP: change in binding of human HNF4 alpha to DNA. P41235. HNF4a-FITC DNA binding, fluorescence polarization, 1 h. activity change, % at 10 µM. 0.3% of 360,000 active; in the data active = activity change above about 30%, passing the limit was not always enough
# TPT1 inhibitor: blocks Candida albicans tRNA 2'-phosphotransferase; 0.81% of 300,000 active; AID 1962; inhibition, % at 5 µM; recombinant caTPT1, FP RNA substrate dephosphorylation;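 active = inhibition above the mean of all tested compounds plus 3 SD, set per screening campaign, cut at about 24% in these data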
# CSN deneddyl inh: blocks human CSN-mediated cullin deneddylation; Q92905; 0.38% of 360,000 active; Purified CSN, SCF-Nedd8-OG deneddylation, fluorescence polarization; inhibition, % at 12.5 µM;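 active = pattern-corrected inhibition above about 35%, with an unprinted fluorescence ratio check between 0.5 and 1.5, limit read from the data, passing the limit was not always enough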
#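 Detection – fluorescence polarization · System – HEK293T-derived human Csn5 enzyme · Controls – substrate-only high control, full reaction low control · Timing – 90 min, room temperature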
# Hits are given with their value; – = inactive; · = not tested or not shown; + = active, no number.
SMILES,IDE cell inh,IDE cell activ,Rpn11 inh,HNF4A DNA FP,TPT1 inhibitor,CSN deneddyl inh
O=C1CC(N2C(=O)/C(=C/C=C/c3ccccc3)SC2=S)C(=O)N1c1ccccc1 (stereo not given),–,–,·,–,78.0,–
COc1ccccc1C(=O)NNC(=O)CCCN1C(=O)/C(=C/c2cccs2)SC1=S,–,–,·,39.8,–,–
CCCCN(C)CCNC(=O)c1cc2c(-c3cccc(OC)c3)nn(C)c2s1,–,–,–,–,–,–
CCCSc1nc(C)c(-c2csc(C(C#N)=C3CCCC3)n2)cc1C#N,–,–,–,–,–,45
COc1ccc2c(CN3CCN(c4ccccc4OC)CC3)cc(=O)oc2c1,·,·,–,–,·,74
O=C1/C(=C/c2ccc(O)cc2)COc2ccccc21,–,–,–,–,–,89
CCOC(=O)c1sc2nc(CSc3ccccc3)nc(NCCN(C)C)c2c1C,–,–,–,–,–,–
COc1cc(NC(=O)CSc2nc3[nH]ncc3c(=O)n2-c2ccccc2C)cc(OC)c1OC,–,–,–,–,–,–
Cc1ccc(S(=O)(=O)N2CCOCC2)cc1NC(=O)CSc1nnnn1C,–,–,–,–,–,–
CCN(CC)C(=O)C1=C(C)N(Cc2ccc(C(C)(C)C)cc2)C(=O)C(CC(=O)NC(c2ccccc2)c2ccccc2)C1 (stereo not given),·,·,–,–,·,+
N#Cc1c(Cl)nsc1NC(=O)c1ccccc1,–,–,–,–,–,–
Cc1cccc(C)c1NC(=O)C(c1ccc(-c2ccccc2)cc1)n1c(=O)c(-c2ccco2)nc2ccccc21 (stereo not given),·,·,·,–,·,43.9
CC[C@@H](C)[C@H](CNC)NC[C@@H](Cc1cccc2ccccc12)NCCc1cccc(C(F)(F)F)c1,–,29,–,–,–,–
CN(CC(=O)Nc1cccc(F)c1)C(=O)c1ccc(COc2ccccc2)o1,–,–,–,–,–,–
CCCC(C)C(=O)OCC(=O)NCc1ccc(OC)c(OC)c1 (stereo not given),–,–,–,–,–,–
Cc1nn(C)c(C)c1S(=O)(=O)N1CCC(CO)(CC2CCCCO2)CC1 (stereo not given),–,–,–,–,–,–
Cc1ccc(NC(=O)C2C3C=CC4(CN(Cc5cccnc5)C(=O)C24)O3)cc1 (stereo not given),–,18,–,–,–,–
COc1ccc(-n2cc(-c3ccc(Cl)cc3)[nH]c2=S)cc1,–,–,–,–,–,–
N#CC1=C(c2ccc(-c3ccccc3)cc2)COC1=O,–,–,40,–,–,–
Fc1cc(Cl)cc2ccc(-c3ccccc3)nc12,·,·,–,–,·,103
O=C1CSC(=S)N1N=Cc1c(O)ccc2ccccc12,·,–,·,93.1,·,–
CN(C)c1ccc(C=c2c3ccccc3n3c2cc(-c2ccccc2)[n+]3C)cc1,·,–,46,74,·,–
CCOC(=O)c1ccc(NC(=O)Nc2ccc3c4c(cccc24)C(=O)N3CC)cc1,–,–,·,68,–,–
CCOC(=O)C1(CC2CC2)CCN(Cc2ccc(C(=O)OC)cc2)CC1,–,–,–,–,–,–
CN(C)c1ccc(C=c2c3ccccc3n3c2cc(-c2ccc(Cl)cc2)[n+]3C)cc1,·,–,–,50,·,–
SMILES,IDE cell inh,IDE cell activ,Rpn11 inh,HNF4A DNA FP,TPT1 inhibitor,CSN deneddyl inh
CC(=O)Nc1cc(-c2cccc(C(=O)NCCN(C)C)c2)cn2c(-c3ccc(F)c(Cl)c3)cnc12,·,·,–,–,·,82.4
COc1ccc(C(C#N)c2ccc(=O)[nH]n2)cc1 (stereo not given),–,–,–,–,–,–
Cc1cc(NC(=O)CSc2ncnc3sccc23)no1,–,–,–,–,–,–
Cc1ccc(S(=O)(=O)CC(=O)Nc2ccc(Cl)cn2)cc1,–,–,–,34,–,–
CCN(c1ccccc1)S(=O)(=O)c1ccc(Cl)c(NC(=O)CN2C(=O)NC3(CCCC3)C2=O)c1,–,–,–,–,–,–
CC1CC(C)(C)CC2(C1)NC(=O)N(CC(=O)Nc1ccc3[nH]c(=O)[nH]c3c1)C2=O (stereo not given),–,–,–,–,·,73
O=C1C(SCCO)=C(SCCO)C(=O)c2ccccc21,53,–,–,–,–,–
COc1cc2c(cc1OC)C(c1ccc(-c3cc(Cl)ccc3Cl)o1)=NCC2,–,–,–,38,–,–
CC1(C(=O)NS(=O)(=O)c2cccc(Cl)c2)CCN1C(=O)Cc1ccc(Cl)cc1Cl (stereo not given),·,·,–,–,·,–
Cc1nnc2c3ccccc3c(-c3ccc(O)cc3)nn12,–,–,–,–,–,–
O=C1NC(=S)SC1=Cc1cccs1,·,–,–,–,·,–
Cc1cccc(C(=O)NNC2=CC(=O)CC(C)(C)C2)c1O,–,–,–,–,–,–
O=C(COc1ccc2c(-c3ccccc3)cc(=O)oc2c1)Nc1cccnc1,–,–,–,–,–,49
COc1cc(NS(=O)(=O)c2ccc(Br)cc2)c(OC)cc1NC(=O)c1ccco1,–,–,·,68,–,–
CCOc1ccccc1N(CC)C(=O)c1nn(C)c2c1CSc1ccccc1-2,–,–,–,–,–,–
O=C(COc1ccccc1)NCC(=O)N/N=C/c1cc(Br)ccc1OCc1ccccc1,–,–,–,–,–,–
COCCNC(=O)C(OC(=O)c1ccco1)c1ccc(OC)cc1 (stereo not given),·,–,–,–,·,–
CCCCCC(=O)N1C[C@@H](O)[C@H](n2cc(COC(=O)c3ccccc3)nn2)C[C@@H]1c1ccc(OC)cc1,·,·,–,–,·,–
O=c1c2ccccc2nc(SCc2ccncc2)n1CC1CCCO1 (stereo not given),–,–,–,–,–,–
O=c1oc2c(O)cccc2cc1-c1nc2ccccc2[nH]1,·,61,–,–,·,–
COc1ccc2c(CN3CCN(c4ccccc4F)CC3)cc(=O)oc2c1,·,·,–,–,·,100
COC(=O)C1=CN(c2ccc(Oc3ccccc3)cc2)C(N)=C(C#N)C1c1ccccc1 (stereo not given),·,·,·,–,·,–
CCCCCCCC1CC(CSc2ncn[nH]2)OC1=O (stereo not given),–,–,–,–,–,54
CC(=O)N1CCc2cc(S(=O)(=O)NCCC(=O)N3CCN(Cc4ccccc4)CC3)ccc21,–,19,–,–,–,–
CCOC(=O)C1=CCC(c2ccccc2)N(S(=O)(=O)c2ccccc2C)C1 (stereo not given),·,·,–,–,·,92
COC(=O)[C@H](NC(=O)c1cc([C@@H](NC(=O)OC(C)(C)C)C(C)C)sc1N)C(C)C,·,·,·,–,·,–
